From ChEMBL document CHEMBL4715933, “Identification of Potent Reverse Indazole Inhibitors for HPK1” (ACS Med Chem Lett, 2021)

Key:
[1] = biological target: T1, Mitogen-activated protein kinase kinase kinase kinase 1 (Homo sapiens, UniProt Q92918); assay: Displacement of Tracer 222 from N-terminal GST-tagged human recombinant HPK1 (1 to 346 residues ) expressed in baculovirus-infected Sf9 cells incubated for 1 hr by HTRF lanthascreen binding assay
In short: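 Binding (tracer-displacement) format run with tracer at a concentration approximately equal to its Kd; IC50 derived from displacement.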
Target sequence in this assay (Q92918 whole entry, the tested form may be a part): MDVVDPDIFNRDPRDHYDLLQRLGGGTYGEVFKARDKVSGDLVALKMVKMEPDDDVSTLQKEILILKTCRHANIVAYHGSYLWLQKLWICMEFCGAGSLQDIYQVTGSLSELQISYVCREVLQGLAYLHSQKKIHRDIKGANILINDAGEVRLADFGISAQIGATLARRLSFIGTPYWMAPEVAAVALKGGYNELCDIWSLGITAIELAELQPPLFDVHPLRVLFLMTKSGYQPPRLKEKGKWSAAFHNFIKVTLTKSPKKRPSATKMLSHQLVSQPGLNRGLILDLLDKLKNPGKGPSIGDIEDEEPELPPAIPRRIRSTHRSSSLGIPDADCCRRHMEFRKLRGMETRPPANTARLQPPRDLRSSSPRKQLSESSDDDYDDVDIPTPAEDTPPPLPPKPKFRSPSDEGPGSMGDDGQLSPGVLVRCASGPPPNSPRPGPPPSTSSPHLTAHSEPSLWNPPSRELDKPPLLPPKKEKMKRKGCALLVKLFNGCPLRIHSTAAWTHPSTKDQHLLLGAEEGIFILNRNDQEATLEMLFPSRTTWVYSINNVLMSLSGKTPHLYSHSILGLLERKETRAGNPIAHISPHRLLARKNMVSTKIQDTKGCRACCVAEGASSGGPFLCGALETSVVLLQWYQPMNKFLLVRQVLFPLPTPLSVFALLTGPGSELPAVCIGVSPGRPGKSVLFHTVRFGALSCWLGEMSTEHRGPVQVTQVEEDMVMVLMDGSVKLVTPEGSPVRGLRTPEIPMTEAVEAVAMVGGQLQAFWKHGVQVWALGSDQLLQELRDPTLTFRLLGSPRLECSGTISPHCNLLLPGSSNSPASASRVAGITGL

Homo sapiens [2] = organism: Homo sapiens; assay: Selectivity ratio of IC50 for JAK2 (unknown origin) by ATP competitive binding assay to IC50 for N-terminal GST-tagged human recombinant HPK1 (1 to 346 residues ) expressed in baculovirus-infected Sf9 cells by HTRF lanthascreen binding assay
In short: (§1)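 Ratio of off-target kinase IC50 (JAK1, JAK2 or CDK2) to HPK1 IC50. The off-target kinase assays were run at ATP approximately equal to Km(ATP). HPK1 IC50 came from the tracer-displacement assay with tracer at approximately Kd(tracer).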

Homo sapiens [3] = organism: Homo sapiens; assay: Selectivity ratio of IC50 for CDK2 (unknown origin) by ATP competitive binding assay to IC50 for N-terminal GST-tagged human recombinant HPK1 (1 to 346 residues ) expressed in baculovirus-infected Sf9 cells by HTRF lanthascreen binding assay; in short: as §1
Homo sapiens [4] = organism: Homo sapiens; assay: Selectivity ratio of IC50 for JAK1 (unknown origin) by ATP competitive binding assay to IC50 for N-terminal GST-tagged human recombinant HPK1 (1 to 346 residues ) expressed in baculovirus-infected Sf9 cells by HTRF lanthascreen binding assay; in short: as §1
[5] = Volume of distribution in Wistar Han rat at 0.1 mg/kg, iv; assay type: ADME, organism-based; conditions: in vivo
In short: (§2)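 Male Wistar Han rats dosed intravenously at 0.1 mg/kg, given as a solution in DMSO/PEG400/H2O. Plasma PK parameters derived: total plasma clearance, volume of distribution, mean residence time and half-life. Unbound clearance accounts for plasma protein binding.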

[6] = biological target: T1, Mitogen-activated protein kinase kinase kinase kinase 1; assay: Inhibition of HPK1 in human PBMC assessed as inhibition of SLP76 phosphorylation by ELISA
In short: (§3)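 Target-engagement assay in human peripheral blood mononuclear cells with ELISA readout of SLP76 phosphorylation. Total-cell IC50 reported. Unbound IC50 obtained by correcting for compound binding to the 10% FBS present in the assay medium.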
Target sequence in this assay (Q92918 whole entry, the tested form may be a part): as above

[7] = Total Plasma clearance in Wistar Han rat at 0.1 mg/kg, iv; assay type: ADME, organism-based; in short: as §2
[8] = biological target: T1, Mitogen-activated protein kinase kinase kinase kinase 1; assay: Inhibition of HPK1 in human PBMC assessed as unbound concentration required for inhibition of SLP76 phosphorylation by ELISA corrected to binding to 10% FBS; in short: as §3
Target sequence in this assay (Q92918 whole entry, looked up, the tested form may be a part): as the sequence (Q92918 whole entry, the tested form may be a part) above

[9] = Unbound clearance in Wistar Han rat at 0.1 mg/kg, iv; assay type: ADME, organism-based; conditions: in vivo; in short: as §2
[10] = Apparent permeability of compound in dog MDCKII cells; assay type: ADME, cell-based, Canis lupus familiaris, MDCK-II; conditions: MDCK
[11] = Half life in Wistar Han rat at 0.1 mg/kg, iv; assay type: ADME, organism-based; conditions: in vivo; in short: as §2
[12] = Mean residence time in Wistar Han rat at 0.1 mg/kg, iv; assay type: ADME, organism-based; conditions: in vivo; in short: as §2
[13] = Mean residence time in Wistar Han rat at 2 mg/kg, iv; assay type: ADME, organism-based; conditions: in vivo
In short: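 Male Wistar Han rats received a single intravenous dose of 2 mg/kg, formulated as a solution in 30% captisol/70% water. Mean residence time derived from plasma concentration–time data.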

[14] = Oral bioavailability in Wistar Han rat at 0.5 mg/kg; assay type: ADME, organism-based; conditions: in vivo
In short: (§4)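 Male Wistar Han rats given 0.5 mg/kg intravenously and 0.5 mg/kg orally, both as solutions in DMSO/PEG400/H2O. Plasma clearance, volume of distribution, half-life and oral bioavailability determined. Unbound parameters correct for plasma protein binding.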

[15] = Unbound clearance in Wistar Han rat at 0.5 mg/kg, iv or 0.5 mg/kg, po; assay type: ADME, organism-based; conditions: in vivo; in short: as §4
[16] = Half life in Wistar Han rat at 0.5 mg/kg, iv or 0.5 mg/kg, po; assay type: ADME, organism-based; conditions: in vivo; in short: as §4
[17] = Total Plasma clearance in Wistar Han rat at 0.5 mg/kg, iv or 0.5 mg/kg, po; assay type: ADME, organism-based; in short: as §4
[18] = Volume of distribution in Wistar Han rat at 0.5 mg/kg, iv or 0.5 mg/kg, po; assay type: ADME, organism-based; conditions: in vivo; in short: as §4
[19] = Unbound volume of distribution in Wistar Han rat at 0.5 mg/kg, iv or 0.5 mg/kg, po; assay type: ADME, organism-based; conditions: in vivo; in short: as §4

IC50 [1] [nM] | SMILES | Ratio IC50 (Homo sapiens [2]) | Ratio IC50 (Homo sapiens [3]) | Ratio IC50 (Homo sapiens [4]) | also measured
1090 | Cc1cccc(F)c1-c1cc2c(cn1)cnn2-c1cnn(C)c1 | – | – | – | –
284 | Cc1cccc(C)c1-c1cc2c(cn1)cnn2-c1ccc(N2CCN(C)CC2)cc1 | 35 | 35 | 35 | –
193 | CNC1CCc2c1ccc(F)c2-c1cc2c(cn1)cnn2-c1ccc(N2CCN(C)CC2)cc1 (racemic) | 52 | 52 | 52 | –
109 | COc1cccc(F)c1-c1cc2c(cn1)cnn2-c1cccc(N2CCCC2)n1 | – | – | – | –
40 | COc1cccc(F)c1-c1cc2c(cn1)cnn2-c1cccc(N2CCCCC2)n1 | 26 | 43 | 252 | –
32 | COc1cccc(F)c1-c1cc2c(cn1)cnn2-c1cccc(N2CC(N)C2)n1 | 24 | 10 | 59 | –
557 | CCOc1cccc(F)c1-c1cc2c(cn1)cnn2-c1ccc(N2CCN(C)CC2)cc1 | 18 | 18 | 18 | –
2.6 | COc1cccc(F)c1-c1cc2c(cn1)cnn2-c1cccc(N2CCN(C)CC2)n1 | 135 | 44 | 751 | Vd [5]: 1.1 L/kg; IC50 [6]: 8 µM; clearance [7]: 9.4 mL/min/kg; fIC50 [8]: 0.6 µM; CL free [9]: 2171 mL/min/kg; Papp [10]: 28 ×10⁻⁶ cm/s; half-life [11]: 138 min
11 | CNC(=O)N1CCN(c2cccc(-n3ncc4cnc(-c5c(F)cccc5OC)cc43)n2)CC1 | 32 | 30 | 311 | –
3.8 | COc1cccc(F)c1-c1cc2c(cn1)cnn2-c1cccc(N2CCNCC2)n1 | 204 | 29 | 446 | –
408 | COc1cccc(F)c1-c1cc2c(cn1)cnn2-c1cccc(N2CCN(C)CC2)c1 | 25 | – | 25 | –
213 | COc1cccc(F)c1-c1cc2c(cn1)cnn2-c1cccc(N2CCCC2=O)n1 | – | – | – | –
32 | COC(=O)N1CCN(c2cccc(-n3ncc4cnc(-c5c(F)cccc5OC)cc43)n2)CC1 | 5 | 11 | 65 | –
1460 | C[C@@H]1CN(c2cc(-n3ncc4ccc(-c5cnn6c5OCCC6)cc43)ccn2)C[C@H](C)N1C | 7 | – | 7 | Vd [5]: 1.4 L/kg; MRT [12]: 2.6 h; clearance [7]: 8.7 mL/min/kg
2200 | COc1ccncc1-c1ccc2cnn(-c3ccnc(N4CCOCC4)c3)c2c1 | 4 | – | 4 | Vd [5]: 2.1 L/kg; clearance [7]: 31 mL/min/kg; MRT [13]: 1.2 h
31 | COc1cccc(F)c1-c1cc2c(cn1)cnn2-c1ccc(N2CCN(C)CC2)cn1 | 61 | 77 | 95 | –
120 | COc1ccncc1-c1cc2c(cn1)cnn2-c1ccc(N2CCN(C)CC2)cc1 | 83 | 4 | 83 | –
9.1 | CN1CCN(c2cc(-c3n[nH]c4ccc(-c5cnn6c5CCC6)cc34)ccn2)CC1 | 1110 | – | 205 | Vd [5]: 7.1 L/kg; MRT [12]: 1 h; clearance [7]: 117 mL/min/kg
1050 | COc1cccc(F)c1-c1cc2c(cn1)cnn2-c1ccccc1 | 10 | – | 10 | –
2 | COc1cccc(F)c1-c1cc2c(cnn2-c2cccc(N3CCN(C)CC3)n2)cc1C#N | 130 | 115 | 1320 | Vd [5]: 2.3 L/kg; IC50 [6]: > 10 µM; clearance [7]: 12 mL/min/kg; CL free [9]: 19913 mL/min/kg; Papp [10]: < 14 ×10⁻⁶ cm/s; half-life [11]: 186 min

IC50 [1] [nM] | SMILES | Ratio IC50 (Homo sapiens [2]) | Ratio IC50 (Homo sapiens [3]) | Ratio IC50 (Homo sapiens [4]) | also measured
34 | COc1cccc(F)c1-c1cc2c(cn1)cnn2-c1cccc(N2CCOCC2)n1 | 18 | 12 | 92 | –
1.9 | COc1cccc(F)c1-c1cc2c(cn1)cnn2-c1cccc(N2C[C@@H]3C[C@H]2CN3C)n1 | 599 | 61 | 5190 | IC50 [6]: 4.3 µM; fIC50 [8]: 1.1 µM; bioavailability [14]: > 100%; CL free [15]: 2962 mL/min/kg; half-life [16]: 108 min; Papp [10]: 34 ×10⁻⁶ cm/s; clearance [17]: 4.2 mL/min/kg; Vd [18]: 0.5 L/kg
89 | COc1cccc(F)c1-c1cc2c(cn1)cnn2-c1ccc(N2CCN(C)CC2)cc1 | 112 | 112 | 112 | –
28 | Cc1cccc(F)c1-c1cc2c(cnn2-c2ccc(N3CCN(C)CC3)cc2)cc1C#N | – | 357 | 357 | Vd [5]: 18 L/kg; IC50 [6]: > 10 µM; clearance [7]: 151 mL/min/kg; Papp [10]: < 8 ×10⁻⁶ cm/s; half-life [11]: 132 min
1.1 | COc1cccc(F)c1-c1cc2c(cn1)cnn2-c1cccc(N2CC3CCC(C2)N3C)n1 | 1450 | 61 | 8960 | IC50 [6]: 4 µM; fIC50 [8]: 0.3 µM; bioavailability [14]: 67%; CL free [15]: 1197 mL/min/kg; half-life [16]: 126 min; Papp [10]: 26 ×10⁻⁶ cm/s; clearance [17]: 19 mL/min/kg; Vdu [19]: 143 L/kg; Vd [18]: 2.3 L/kg
60 | COc1cccc(F)c1-c1cc2c(cn1)cnn2-c1ccnc(N2CCN(C)CC2)c1 | 61 | 167 | 167 | –
1.2 | COc1cccc(F)c1-c1cc2c(cn1)cnn2-c1cccc(N2CC[C@H](N(C)C)C2)n1 | 393 | 281 | 3070 | Vd [5]: 0.3 L/kg; IC50 [6]: > 10 µM; clearance [7]: 4.8 mL/min/kg; Papp [10]: 30 ×10⁻⁶ cm/s; half-life [11]: 72 min
410 | Cc1ccccc1-c1cc2c(cn1)cnn2-c1ccc(N2CCN(C)CC2)cc1 | 24 | – | 24 | –
1470 | Cc1cccc(F)c1-c1ccc2cnn(-c3ccc(N4CCN(C)CC4)cc3)c2c1 | – | – | – | –
103 | COc1cccc(-n2ncc3cnc(-c4c(F)cccc4OC)cc32)n1 | 21 | 5 | 97 | –
17 | CNC1CCN(c2cccc(-n3ncc4cnc(-c5c(F)cccc5OC)cc43)n2)CC1 | 90 | 8.5 | 112 | –
15 | CN1CCN(c2cc(-c3n[nH]c4cnc(-c5cnn6c5CCC6)cc34)ccn2)CC1 | 32 | – | 45 | Vd [5]: 15 L/kg; MRT [12]: 1.9 h; clearance [7]: 130 mL/min/kg
101 | COc1cccc(F)c1-c1cc2c(cn1)cnn2-c1ccc(N2CCOCC2)cc1 | 99 | – | 99 | –
518 | COc1cccc(F)c1-c1cc2c(cn1)cnn2-c1cccc(N)n1 | – | – | – | –
1.8 | COc1cccc(F)c1-c1cc2c(cn1)cnn2-c1cc(Cl)cc(N2CCN(C)CC2)n1 | 134 | 597 | 347 | –
121 | Cc1cccc(F)c1-c1cc2c(cn1)cnn2-c1ccc(N2CCN(C)CC2)cc1 | 83 | 83 | 83 | –
6.7 | COc1cccc(F)c1-c1cc2c(cn1)cnn2-c1ccnc(N2CCN(C)CC2)n1 | 125 | 10 | 1480 | –
826 | CN1CCN(c2ccc(-n3ncc4cnc(-c5ccccc5)cc43)cc2)CC1 | 12 | – | 12 | –
13 | COc1cccc(F)c1-c1cc2c(cn1)cnn2-c1cccc(N2CC3(CCCNC3)C2)n1 | 177 | 45 | 792 | –
